“And” between values parts separate entries of the source, which are not always exact repeats. Equal entries are not always repeated. The source made the active and inactive calls. The calls are words filed in the database; no cut-off is given here.
Columns and labels:
[1] = target: Histamine H1 receptor (Cavia porcellus) (UniProt P31389); assay: H1-Histamine receptor agonism on guinea pig ileum as intrinsic activity given as 1.0 with respect to histamine (paired 't'test; p>0.05).; format: functional, tissue-based
Histamine H1 receptor (Cavia porcellus), sequence (P31389 whole entry): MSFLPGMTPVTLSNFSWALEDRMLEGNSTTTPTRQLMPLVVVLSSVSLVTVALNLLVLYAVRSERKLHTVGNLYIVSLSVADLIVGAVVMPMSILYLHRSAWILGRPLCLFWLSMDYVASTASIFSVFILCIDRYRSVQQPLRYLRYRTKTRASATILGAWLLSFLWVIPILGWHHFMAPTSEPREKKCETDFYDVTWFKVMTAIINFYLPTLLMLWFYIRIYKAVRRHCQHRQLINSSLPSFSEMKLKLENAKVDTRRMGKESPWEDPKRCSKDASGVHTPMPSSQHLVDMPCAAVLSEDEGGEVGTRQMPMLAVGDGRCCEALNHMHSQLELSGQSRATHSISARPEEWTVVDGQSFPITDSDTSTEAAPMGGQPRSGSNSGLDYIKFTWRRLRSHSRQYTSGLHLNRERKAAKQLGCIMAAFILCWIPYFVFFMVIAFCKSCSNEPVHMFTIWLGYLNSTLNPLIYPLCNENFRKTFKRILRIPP

[2] = target: Histamine H1 receptor (Cavia porcellus) (UniProt P31389); assay: The H1 receptor-mediated nature of the ileum contractionhas been verified by competition experiments with the H1 receptor antagonist mepyramine; format: functional, tissue-based
[3] = target: Histamine H1 receptor (Cavia porcellus) (UniProt P31389); assay: Contractile effect on isolated guinea pig aorta is a measure of H1 (histamine) receptor agonistic activity relative to histamine; format: functional, tissue-based
How it was run: (§1)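 Endothelium-denuded 4–6 mm guinea pig thoracic aortic rings, isometric (preload 10 mN), modified Krebs-Henseleit, 37 °C, 95% O2/5% CO2. […] Cumulative curves with 30 μM corticosterone, 100 μM cimetidine, 0.1 μM (R,S)-propranolol and phentolamine present.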

[4] = target: Histamine H1 receptor (Cavia porcellus) (UniProt P31389); assay: Contractile effect on isolated guinea pig ileal segments is a measure of H1 (histamine) receptor agonistic activity relative to histamine.; format: functional
[5] = target: Histamine H1 receptor (Cavia porcellus) (UniProt P31389); assay: H1-Histamine receptor agonism on Guinea pig aorta was evaluated as Intrinsic activity given as 1.0 with respect to histamine (paired 't'test;p>0.05)(SEM 0.01-0.12); format: functional, tissue-based
[6] = target: Histamine H1 receptor (Cavia porcellus) (UniProt P31389); assay: Contractile effects on guinea pig aorta as histamine H1 receptor agonism; format: functional, tissue-based; how it was run: as §1
[7] = target: Histamine H1 receptor (Cavia porcellus) (UniProt P31389); assay: Contractile effect on isolated guinea pig ileal segments by H1 (histamine) receptor agonism.; format: functional
[8] = target: Histamine H2 receptor (Cavia porcellus) (UniProt P47747); assay: Histamine H2 receptor agonism activity was determined on the isolated Guinea pig Atrium was determined as Intrinsic activity with respect to Histamine; format: functional
Histamine H2 receptor (Cavia porcellus), sequence (P47747 whole entry): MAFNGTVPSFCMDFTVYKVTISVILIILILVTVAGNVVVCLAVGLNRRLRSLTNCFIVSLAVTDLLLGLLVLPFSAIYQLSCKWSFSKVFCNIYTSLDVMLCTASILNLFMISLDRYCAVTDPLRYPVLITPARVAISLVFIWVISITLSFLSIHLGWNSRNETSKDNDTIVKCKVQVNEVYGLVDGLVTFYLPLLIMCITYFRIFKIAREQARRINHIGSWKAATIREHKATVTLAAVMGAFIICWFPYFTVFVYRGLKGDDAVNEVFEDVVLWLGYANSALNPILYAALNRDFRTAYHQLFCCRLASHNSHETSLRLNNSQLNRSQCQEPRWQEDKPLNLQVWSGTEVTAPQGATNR
How it was run: (§2)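 Spontaneously beating guinea pig right atrium, isometric, resting force 5 mN, (R,S)-metoprolol 300 nM present throughout.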

[9] = target: Histamine H1 receptor (Cavia porcellus) (UniProt P31389); assay: H1-Histamine receptor agonism on Guinea pig aorta was evaluated as Intrinsic activity given as 1.0 with respect to histamine (paired 't'test;p>0.05); format: functional, tissue-based; how it was run: as §1
[10] = target: Histamine H2 receptor (Cavia porcellus) (UniProt P47747); assay: Histamine H2 receptor agonism activity was determined on the isolated Guinea pig Atrium was determined as pD'2; format: functional; how it was run: as §2
[11] = target: Histamine H1 receptor (Cavia porcellus) (UniProt P31389); assay: Contractile effects of compound on the guinea pig aorta as a measure of histamine H1 receptor agonism; f - effect could be antagonized with 1 pM mepyramine added to the bath solution when a plateau was reached.; format: functional, tissue-based; settings: filed as agonist, in the assay text read “1 µM mepyramine” for “1 pM mepyramine”; how it was run: as §1
[12] = target: Histamine H1 receptor (Cavia porcellus) (UniProt P31389); assay: H1-Histamine receptor agonism on Guinea pig aorta was evaluated as Intrinsic activity given as 1.0 with respect to histamine (paired 't'test;p>0.05) (SEM0.03-0.18); format: functional, tissue-based; how it was run: as §1
[13] = target: Histamine H1 receptor (Cavia porcellus) (UniProt P31389); assay: The H1 receptor-mediated nature of the ileum contractionhas been verified by competition experiments with the H1 receptor antagonist mepyramine; O=effect could be antagonized with 1 uM Mepyramine added to the bath solution when a plateau was re; format: functional, tissue-based
[14] = target: Histamine H1 receptor (Cavia porcellus) (UniProt P31389); assay: The H1 receptor-mediated nature of the ileum contractionhas been verified by competition experiments with the H1 receptor antagonist mepyramine;O=effect could be antagonized with 1 uM Mepyramine added to the bath solution when a plateau was rea; format: functional, tissue-based
Cavia porcellus = species: Cavia porcellus; assay: Relative activity with respect to Histamine on guinea pig ileum..; format: functional
How it was run: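 Guinea pig ileum segments (either sex), 1.5 cm, mounted isotonically under 5 mN preload in Tyrode solution with 0.1 μM atropine, 95% O2/5% CO2 gassed, 37 °C. […] Potency is read from graphically analysed concentration–effect curves as geometric means.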

[15] = target: Histamine H1 receptor (Cavia porcellus) (UniProt P31389); assay: H1-Histamine receptor agonism on Guinea pig aorta was evaluated as Intrinsic activity given as 1.0 with respect to histamine (paired 't'test;p>0.05) (SEM 0.01-0.12); format: functional, tissue-based; how it was run: as §1
[16] = target: Histamine H1 receptor (Mus musculus) (UniProt P70174); assay: In vivo binding of H1 receptor Agonists measured by binding of [3H]mepyramine to Mouse cerebral cortex at the dosage of ( 3 mg/kg(no. of mice treated=5 ); settings: at 3 mg/kg
Histamine H1 receptor (Mus musculus), sequence (P70174 whole entry, looked up): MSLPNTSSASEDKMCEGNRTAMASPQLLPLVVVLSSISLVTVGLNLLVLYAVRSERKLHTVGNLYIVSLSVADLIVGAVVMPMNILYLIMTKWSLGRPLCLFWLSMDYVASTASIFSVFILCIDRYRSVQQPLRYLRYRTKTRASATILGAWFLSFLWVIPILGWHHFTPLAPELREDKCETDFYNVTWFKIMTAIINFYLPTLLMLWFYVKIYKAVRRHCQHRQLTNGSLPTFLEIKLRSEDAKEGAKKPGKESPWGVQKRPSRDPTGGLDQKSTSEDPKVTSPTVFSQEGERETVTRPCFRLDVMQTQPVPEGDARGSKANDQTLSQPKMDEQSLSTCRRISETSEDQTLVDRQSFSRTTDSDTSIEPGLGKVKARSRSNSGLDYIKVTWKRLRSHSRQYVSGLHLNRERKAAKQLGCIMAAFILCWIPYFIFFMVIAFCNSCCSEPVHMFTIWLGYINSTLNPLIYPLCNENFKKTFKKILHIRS

[17] = target: Histamine H1 receptor (Mus musculus) (UniProt P70174); assay: In vivo binding of H1 receptor Agonists measured by binding of [3H]mepyramine to Mouse cerebral cortex at the dosage of ( 10 mg/kg(no. of mice treated=5 ); settings: at 10 mg/kg
[18] = target: Histamine H1 receptor (Mus musculus) (UniProt P70174); assay: In vivo binding of H1 receptor Agonists measured by binding of [3H]mepyramine to Mouse cerebral cortex at the dosage of ( 30 mg/kg(no. of mice treated= 5 ); settings: at 30 mg/kg
[19] = target: Histamine H1 receptor (Mus musculus) (UniProt P70174); assay: In vivo binding of H1 receptor Agonists measured by binding of [3H]mepyramine to Mouse cerebral cortex at the dosage of ( 100 mg/kg(no. of mice treated= 3 ); settings: at 100 mg/kg
[20] = target: Histamine H1 receptor (Mus musculus) (UniProt P70174); assay: In vivo binding of H1 receptor Agonists measured by binding of [3H]-Mepyramine to Mouse cerebral cortex at the dosage of ( 300 mg/kg(no. of mice treated= 3 ); settings: at 300 mg/kg

Intrinsic activity [1] | pKb [2] | Relative activity [3] | Relative activity [4] | pD2 [7] | Compound | further results
0 | 3.55 | – | – | – | NCCc1c[nH]c(Cc2ccccc2C(F)(F)F)n1 | –
1 | 9.04 | 11% | 26% | 6.11 | NCCc1c[nH]c(-c2csc(Br)c2)n1 | Intrinsic activity [5]: 0.6; pKb [6]: 8.63
1 | 9.28 | 47% | 96% | 6.68 | NCCc1c[nH]c(-c2cccc(I)c2)n1 | Intrinsic activity [8]: 0; Intrinsic activity [9]: 0.49; pD'2 [10]: 3.76; pKb [6]: 9.13
1 | 8.87 | 19% | 10% and 31% | 6.2 | NCCc1c[nH]c(-c2ccccc2)n1 | Intrinsic activity [8]: 0.2; Intrinsic activity [9]: 0.86; pD'2 [10]: < 3; pKb [6]: 9.1
1 | 9.04 | – | 15% | 5.87 | Cc1cccc(-c2nc(CCN)c[nH]2)c1 | –
0.54 | 8.91 | 0.2% | 3% | 5.11 | NCCc1c[nH]c(Cc2ccccc2Cl)n1 | Intrinsic activity [9]: 0.38; pKb [11]: Agonist
– | – | – | 40% | – | COc1cccc(-c2nc(CCN)c[nH]2)c1 | –
1 | 8.97 | 0.9% | 4% | 5.26 | NCCc1c[nH]c(Cc2ccsc2)n1 | Intrinsic activity [9]: 0.4; pKb [11]: Agonist
– | – | – | 81% | – | NCCc1c[nH]c(-c2cccc(Cl)c2)n1 | –
1 | – | – | – | – | NCCc1c[nH]c(-c2cccc(Br)c2)n1 | Intrinsic activity [8]: 0; Intrinsic activity [9]: 0.64
1 | 8.93 | 12% | 46% | 6.36 | NCCc1c[nH]c(-c2cccs2)n1 | Intrinsic activity [8]: 0.25; Intrinsic activity [12]: 0.5; pD'2 [10]: < 3; pKb [6]: 8.83
1 | 8.92 | – | 54% | 6.43 | NCCc1c[nH]c(-c2cccc(OC(F)(F)F)c2)n1 | –
0.93 | 9.03 | 12% | 14% | 5.86 | NCCc1c[nH]c(-c2ccc[nH]2)n1 | Intrinsic activity [5]: 0.74; pKb [6]: 9.27
– | – | – | 87% | – | NCCc1c[nH]c(-c2cccc(F)c2)n1 | –
1 | 9.03 | – | 70% | 6.54 | NCCc1c[nH]c(-c2cncc(Br)c2)n1 | –
1 | 9.13 | 19% | 66% | 6.52 | NCCc1c[nH]c(-c2ccsc2)n1 | Intrinsic activity [8]: 0.13; Intrinsic activity [5]: 0.43; pD'2 [10]: < 3; pKb [6]: 9.01
0.24 | – | – | 1% | 4.85 | NCCc1c[nH]c(-c2ccc3ccccc3c2)n1 | pKb [13]: Active
– | 9.09 | – | – | 6.7 | NCCc1c[nH]cn1 | Intrinsic activity [8]: 1; Intrinsic activity [9]: 1.06
1 | 8.92 | 0.8% | 3% | 5.09 | NCCc1c[nH]c(Cc2cccs2)n1 | Intrinsic activity [5]: 0.45; pKb [11]: Agonist
0 | – | – | – | – | NCCc1c[nH]c(Cc2ccc(C(F)(F)F)cc2)n1 | PkB [2]: 4.53
0 | 4.73 | – | – | – | NCCc1c[nH]c(-c2cc3ccccc3c3ccccc23)n1 | –
0.26 | – | – | < 1% | 4.47 | NCCc1c[nH]c(-c2ccccc2C(F)(F)F)n1 | pKb [14]: Active
0.76 | 8.81 | 0.4% | 2% | 4.88 | NCCc1c[nH]c(Cc2cccc(Cl)c2)n1 | Intrinsic activity [9]: 0.51; pKb [11]: Agonist
0.28 | – | – | < 1% | 4.57 | NCCc1c[nH]c(Cc2cccc(C(F)(F)F)c2)n1 | pKb [13]: Active
– | – | – | 8% | – | CNCCc1ccccn1 | –
0.24 | – | – | < 1% | 4.6 | NCCc1c[nH]c(-c2ccc(C(F)(F)F)cc2)n1 | pKb [14]: Active
1 | 9.16 | 23% | 47% | 6.37 | NCCc1c[nH]c(-c2ccco2)n1 | Intrinsic activity [8]: 0.36; Intrinsic activity [15]: 0.47; pD'2 [10]: < 3; pKb [6]: 9.28
1 | 9.14 | 94% | 128% | 6.81 | NCCc1c[nH]c(-c2cccc(C(F)(F)F)c2)n1 | Intrinsic activity [8]: 0; Intrinsic activity [9]: 0.8; pD'2 [10]: 3.48; pKb [6]: 9.04; Control [16]: 101%; Control [17]: 122%; Control [18]: 98%; Control [19]: 112%; Control [20]: 129%

Compound | Intrinsic activity [1] | pKb [2] | Relative activity [3] | Relative activity [4] | pD2 [7] | further results
Cc1ncc(CCN)[nH]1 | – | – | – | 15% | – | –
NCCc1c[nH]c(C(F)(F)F)n1 | 1 | 9.19 | – | 7% | 5.57 | Intrinsic activity [8]: 0.55
NCCc1nccs1 | 1 | 9.17 | 18% | 45% | 6.36 | Relative activity (Cavia porcellus): 20%; Intrinsic activity [9]: 1.02; pKb [6]: 9.02

— ChEMBL document CHEMBL1128295 (J Med Chem, 1995)
